Test results reported in the EternaBench riboswitch data.

System: MS2 coat protein
Assay: apparent Kd, MS2 coat protein; higher = weaker binding; RNA-MaP array; FMN 200 µM where present
Procedure, shortened: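 The apparent Kd comes from binding curves fitted cluster by cluster, filtered, and summarised as a median. Those curves followed SNAP-549-labelled MS2 coat protein from 0.7 or 1.5 nM, doubling to 3 µM, on Illumina sequencing-chip clusters where stalled E. coli RNA polymerase had transcribed the designs, without and then with constant ligand. The buffer was 100 mM Tris-HCl pH 7.5, 80 mM KCl, 4 mM MgCl2, BSA, DTT, yeast tRNA and Tween-20, and green signal was normalised to red-channel RNA signal and control-cluster median Fmax.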

[1] = designed as: OFF switch for flavin mononucleotide, no ligand
[2] = ligand present: flavin mononucleotide, designed as: OFF switch for flavin mononucleotide
[3] = designed as: ON switch for flavin mononucleotide, no ligand
[4] = ligand present: flavin mononucleotide, designed as: ON switch for flavin mononucleotide

Sequence	apparent Kd [1] [nM]	apparent Kd [2] [nM]	apparent Kd [3] [nM]	apparent Kd [4] [nM]
CAUUAAUUGAUUAUUGAAUAUUUACAGGAUAUGUAACAUGAGGAUCACCCAUGUAAACAUGGAUUACAGAAGGGUAUUUAUAGA	37	26.1		
CCAACCGUAGGAUAUUCCAAGUCCGACAUGAGGAUCACCCAUGUGUUUCUCUGCGAUUUAGGAGAAGGGCGGUUGG	349	474		
CCAAUGUAAGGAUAUGACAAUGGUAUCUUCGGAUACCAUUGUCAGAAGGUACAUGAGGAUCACCCAUGUAUAAA	18.7	41.1		
CCACAGAUAGGAUAUACUGGGUGGGAUAAAUAUUUCCUGUGACAUGAGGAUCACCCAUGUAGAAGGAUCACAAG	38.2	42.4		
CCACGUCACAUUAACAUGAGGAUCACCCAUGUCAAAAGACAUGAGGAUAUGCAUCCUAAUUGGAUGCAGAAGGCAUGGACGUGG			475	36.1
CCACGUCACAUUUACAUGAGGAUCACCCAUGUCGAAAGACAUGAGGAUAUGCAUCCUAAUUGGAUGCAGAAGGCAUGGACGUGG			276	274
CCACUCGAGCAGAAGGCAAUGAGGGUUAUACAUUGAGGAUAUGCUACGUAUGUGGUACAUGAGGAUCACCCAUGUAGCCUAUCU			389	21.3
CCAGACGUAGGAUAUACAUUUGGGUAAUCCCGCGGAAAGAUACAUGAGGAUCACCCAUGUAGAAGGGCGGUAAA	31.1	21.1		
CCAGAGAUAUGAGGAUAUCGAGUGGAUAACACUCGAGAAGGCAUGUGAAAACAUGAGGAUCACCCAUGUAUGAUCUACUCUGGA			50.6	23.8
CCAGAUAUGUGAGGAUAUAUAGUGGAAUACACUAUAGAAGGUAUGUGAGAACAUGAGGAUCACCCAUGUCAUUGGUUAUCUGGA			29.7	35.6
CCAGCAACAUGAGGAUCACCCAUGUAGGAUAUCGCUAUUGUAAUCAUGAAACAUGAUUACAAUAGCGAGAAGGACAUAUGCUAA	9.29	10.2		
CCAGCAACAUGAGGAUCACCCAUGUAGGAUAUCGCUAUUGUAAUCAUGAAACAUGAUUACAAUAGCGAGAAGGACAUAUGCUUU	11	12		
CCAGCGAGUGUGAGGAUAUGCUGGUCCUUGGAUCAGCAGAAGGCACAUGAGGAUCACCCAUGUGAAAACGUUGG	28.8	179		
CCAGGCUGUGUGAGGAUAUGCUGGUCCUUGGAUCAGCAGAAGGCACAUGAGGAUCACCCAUGUGAGUAGCUUGG	16.2	62.2		
CCAGGCUUCGAGAAGGACAUGAGGAUCACCCAUGUGCGUGUAAAACAGCCAAAAGGCUGCAUCAUGUAGGAUAUCGGAGUCUGC	275	95.5		
CCAGUGUCAGGAUAUAUCACAAAGAACCCAACCGGGCUUUGGUAGAAGGGACAUGAGGAUCACCCAUGUUGUUU	30.9	44		
CCAUAAAAGAUCCAAAUUUACAACAUGAGGAUCACCCAUGUGCAGGAUAUCGUGAAAGUAAAAUACGAGAAGGGCAAGAACUGC	300	362		
CCAUAAAAGAUCCAAUUUUACAACAUGAGGAUCACCCAUGUGCAGGAUAUCGUGAAAGUAAAAUACGAGAAGGGCAAGAACUGC	265	246		
CCAUAAAGGUAGGAUAUCGAUUUUAAUUAAUAUCGAGAAGGGUCAACAUGAGGAUCACCCAUGUCAGCAUGUAA	60.9	58.7		
CCAUGACAAAGUCAUGGAAUACGAACAUGAGGAUCACCCAUGUAGGAUAUGCUACUCAAAGAGUAGCAGAAGGACAUGUGUCUU	29.9	156		
CCAUGCGGAUGAGGAUAUUCAUUCAUGAGGAUAGAAGAAGGCGUACAUGAGGAUCACCCAUGUAUACACAUGAGGAUCCCUUAC	385	372		
CCCAAACUUGGGCUUGGCGGUGCAUAGGAUAUCCUUGGACAUGAGGAUCACCCAUGUACAACUGUGGAGAAGGGUGCAGGGCCU			31.2	8.61
CCCACGAAAGUCGAACGAUGAUGGAGAAGGACAAUAACAUGACAUGAGGAUCACCCAUGUGCCAUGUAGGAUAUCCAUCAUGGG	7.49	6.78		
